Data as given in ChEMBL document CHEMBL1821568, “Conjugates of 3α-methoxyserrat-14-en-21β-ol (PJ-1) and 3β-methoxyserrat-14-en-21β-ol (PJ-2) as cancer chemopreventive agents” (Eur J Med Chem, 2011).

Columns and labels:
Raji [1] = test: Inhibition of TPA-induced EBV-early antigen activation in human Raji cells assessed as EA activation at 100 molar ratio after 48 hrs relative to control; assay type: cell-based; conditions: human gammaherpesvirus 4
How it was run: (§1)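 Raji cells (non-producer sub-line, spontaneous EA under 0.1%) at 1×10^6/mL, incubated 37 °C for 48 h with n-butyric acid (4 mmol), TPA (32 pmol in DMSO) and compound in DMSO. Dose expressed as mol ratio to TPA (1000, 500, 100, 10). EA-positive cells were detected by indirect immunofluorescence with NPC patient serum, at least 500 cells counted. Assays were run in triplicate. Results are relative to butyrate+TPA control (100%). IC50 given in nM.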

[2] = Inhibition of TPA-induced EBV-early antigen activation in human Raji cells assessed as EA activation after 48 hrs; assay type: cell-based, human gammaherpesvirus 4; how it was run: as §1
Raji [3] = test: Inhibition of TPA-induced EBV-early antigen activation in human Raji cells assessed as EA activation at 10 molar ratio after 48 hrs relative to control; assay type: cell-based; parameters: scale not given: the % may be the effect or the level left; conditions: human gammaherpesvirus 4; how it was run: as §1
Raji [4] = test: Inhibition of TPA-induced EBV-early antigen activation in human Raji cells assessed as EA activation at 500 molar ratio after 48 hrs relative to control; assay type: cell-based; parameters: scale not given: the % may be the effect or the level left; conditions: human gammaherpesvirus 4; how it was run: as §1
Raji [5] = test: Inhibition of TPA-induced EBV-early antigen activation in human Raji cells assessed as EA activation at 1000 molar ratio after 48 hrs relative to control; assay type: cell-based; parameters: scale not given: the % may be the effect or the level left; conditions: human gammaherpesvirus 4; how it was run: as §1
[6] = Cytotoxicity against human Raji cells carrying EBV genome assessed as cell viability at 1000 molar ratio by trypan blue staining method; assay type: cell-based; conditions: read-out: Activity
How it was run: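 Raji cells (EBV genome-carrying, in RPMI-1640 with 10% FBS) at 1×10^6/mL, incubated 48 h at 37 °C with n-butyric acid (4 mmol), TPA (32 pmol) and test compound in DMSO. Viability scored by Trypan Blue staining. Molar ratio means mol of compound per mol of TPA (32 pmol).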

Mus musculus [7] = test: Toxicity in ICR mouse assessed as edema at 85 nmol; assay type: organism-based; conditions: in vivo
Mus musculus [8] = test: Inhibition of DMBA-induced and TPA-promoted carcinogenesis in ICR mouse assessed as reduction of mouse bearing papillomas at 85 nmol administered 1 hr before TPA treatment measured after 20 weeks; assay type: functional
How it was run: (§2)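 Female SPF ICR mice, 6 weeks old, 15 per group, backs shaved. Initiation was one topical dose of DMBA (390 nmol) in acetone 0.1 mL. Promotion was TPA (1.7 nmol) twice weekly, with compound given topically at 85 nmol. Papilloma incidence and papillomas per mouse were followed to week 20, and tumor length and width were recorded. Significance was set at P<0.05 versus the DMBA/TPA control.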

Mus musculus [9] = test: Inhibition of DMBA-induced and TPA-promoted carcinogenesis in ICR mouse assessed as reduction of mouse bearing papillomas width at 85 nmol administered 1 hr before TPA treatment measured after 20 weeks; assay type: functional; how it was run: as §2
Mus musculus [10] = organism: Mus musculus; test: Toxicity in ICR mouse assessed as erosion at 85 nmol; assay type: organism-based; conditions: in vivo
Mus musculus [11] = organism: Mus musculus; test: Toxicity in ICR mouse assessed as change in body weight at 85 nmol; assay type: organism-based; conditions: in vivo
Mus musculus [12] = organism: Mus musculus; test: Toxicity in ICR mouse assessed as ulcer at 85 nmol; assay type: organism-based; conditions: in vivo
Mus musculus [13] = test: Inhibition of DMBA-induced and TPA-promoted carcinogenesis in ICR mouse assessed as reduction of mouse bearing papillomas at 85 nmol administered 1 hr before TPA treatment measured after 10 to 15 weeks; assay type: functional; how it was run: as §2
Mus musculus [14] = organism: Mus musculus; test: Toxicity in ICR mouse assessed as lesional damage at 85 nmol; assay type: organism-based; conditions: in vivo
Mus musculus [15] = test: Inhibition of DMBA-induced and TPA-promoted carcinogenesis in ICR mouse assessed as reduction of mouse bearing papillomas length at 85 nmol administered 1 hr before TPA treatment measured after 20 weeks; assay type: functional; how it was run: as §2

| IC50 [2] | SMILES | EA activation relative to control (Raji [1]) | Activity (Raji [3]) | Activity (Raji [4]) | Activity (Raji [5]) | viability at 1000 molar ratio [6] | Activity (Mus musculus [7]) | inhibition (INH) (Mus musculus [8]) | Activity (Mus musculus [9]) | Activity (Mus musculus [10]) | Activity (Mus musculus [11]) | Activity (Mus musculus [12]) | inhibition (INH) (Mus musculus [13]) | Activity (Mus musculus [14]) | Activity (Mus musculus [15]) |
| --- | --- | --- | --- | --- | --- | --- | --- | --- | --- | --- | --- | --- | --- | --- | --- |
| 455 nM | CO[C@H]1CC[C@@]2(C)[C@@H](CC[C@@]3(C)CC4=CC[C@H]5C(C)(C)[C@H](OC(=O)CCC(=O)Oc6ccc(-c7coc8cc(O)cc(O)c8c7=O)cc6)CC[C@]5(C)[C@H]4CC[C@@H]32)C1(C)C | 79.6% | 100% | 45.2% | 12% | 60% |  |  |  |  |  |  |  |  |  |
| 281 nM | CO[C@@H]1CC[C@@]2(C)[C@@H](CC[C@@]3(C)CC4=CC[C@H]5C(C)(C)[C@H](OC(=O)CCC(=O)O)CC[C@]5(C)[C@H]4CC[C@@H]32)C1(C)C | 68.3% | 92.4% | 32.4% | 0% | 60% |  |  |  |  |  |  |  |  |  |
| 470 nM | CO[C@H]1CC[C@@]2(C)[C@@H](CC[C@@]3(C)CC4=CC[C@H]5C(C)(C)[C@H](OC(=O)CCC(=O)Oc6ccc([C@@H]7CC(=O)c8c(O)cc(O)cc8O7)cc6)CC[C@]5(C)[C@H]4CC[C@@H]32)C1(C)C | 80% | 100% | 47.3% | 14% | 60% |  |  |  |  |  |  |  |  |  |
| 248 nM | CO[C@H]1CC[C@@]2(C)[C@@H](CC[C@@]3(C)CC4=CC[C@H]5C(C)(C)[C@H](OC(=O)CC(C)(C)C(=O)O)CC[C@]5(C)[C@H]4CC[C@@H]32)C1(C)C | 67% | 90.3% | 28.5% | 0% | 60% |  |  |  |  |  |  |  |  |  |
| 285 nM | CO[C@H]1CC[C@@]2(C)[C@@H](CC[C@@]3(C)CC4=CC[C@H]5C(C)(C)[C@H](OC(=O)CCC(=O)O)CC[C@]5(C)[C@H]4CC[C@@H]32)C1(C)C | 69.5% | 93.8% | 33.6% | 0% | 60% |  |  |  |  |  |  |  |  |  |
| 449 nM | CC1(C)CC[C@]2(C(=O)O)CC[C@]3(C)C(=CC[C@@H]4[C@@]5(C)CC[C@H](O)C(C)(C)[C@@H]5CC[C@]43C)[C@@H]2C1 [OLEANOLIC_ACID] | 80% | 100% | 30% | 12.7% |  |  |  |  |  |  |  |  |  |  |
| 251 nM | CO[C@@H]1CC[C@@]2(C)[C@@H](CC[C@@]3(C)CC4=CC[C@H]5C(C)(C)[C@H](OC(=O)CC(C)(C)C(=O)O)CC[C@]5(C)[C@H]4CC[C@@H]32)C1(C)C | 67.5% | 91.5% | 29.7% | 0% | 60% | Non-toxic | 80% | 14 mm | Non-toxic | Non-toxic | Non-toxic | 13.3% | Non-toxic | 16 mm |
| 498 nM | CO[C@@H]1CC[C@@]2(C)[C@@H](CC[C@@]3(C)CC4=CC[C@H]5C(C)(C)[C@H](OC(=O)CCC(=O)Oc6ccc(-c7coc8cc(O)ccc8c7=O)cc6)CC[C@]5(C)[C@H]4CC[C@@H]32)C1(C)C | 83.4% | 100% | 50.3% | 15.8% | 60% |  |  |  |  |  |  |  |  |  |
| 495 nM | CO[C@H]1CC[C@@]2(C)[C@@H](CC[C@@]3(C)CC4=CC[C@H]5C(C)(C)[C@H](OC(=O)CCC(=O)Oc6ccc(-c7coc8cc(O)ccc8c7=O)cc6)CC[C@]5(C)[C@H]4CC[C@@H]32)C1(C)C | 82.6% | 100% | 49.4% | 15% | 60% |  |  |  |  |  |  |  |  |  |
| 375 nM | COc1c(O)cc(C(=O)O[C@@H]2CC[C@]3(C)[C@H]4CC[C@H]5[C@@](C)(CC[C@H]6C(C)(C)[C@@H](OC)CC[C@@]65C)CC4=CC[C@H]3C2(C)C)cc1O | 72.5% | 93.4% | 37.8% | 4.7% | 60% |  |  |  |  |  |  |  |  |  |
| 473 nM | CO[C@@H]1CC[C@@]2(C)[C@@H](CC[C@@]3(C)CC4=CC[C@H]5C(C)(C)[C@H](OC(=O)CCC(=O)Oc6ccc([C@@H]7CC(=O)c8c(O)cc(O)cc8O7)cc6)CC[C@]5(C)[C@H]4CC[C@@H]32)C1(C)C | 81% | 100% | 48.7% | 14.3% | 60% |  |  |  |  |  |  |  |  |  |
| 230 nM | CO[C@@H]1CC[C@@]2(C)[C@@H](CC[C@@]3(C)C[C@]45CC[C@@H]6C(C)(C)[C@H](OC(=O)CC(C)(C)C(=O)O)CC[C@@]6(C)[C@@]4(CC[C@@H]32)O5)C1(C)C | 68.4% | 89.6% | 26.6% | 0% | 60% | Non-toxic | 93.3% | 17 mm | Non-toxic | Non-toxic | Non-toxic | 26.6% | Non-toxic | 18 mm |
| 449 nM | CO[C@H]1CC[C@@]2(C)[C@@H](CC[C@@]3(C)CC4=CC[C@H]5C(C)(C)[C@H](OC(=O)CN)CC[C@]5(C)[C@H]4CC[C@@H]32)C1(C)C | 80.3% | 100% | 42.5% | 12% | 60% |  |  |  |  |  |  |  |  |  |
| 458 nM | CO[C@@H]1CC[C@@]2(C)[C@@H](CC[C@@]3(C)CC4=CC[C@H]5C(C)(C)[C@H](OC(=O)CCC(=O)Oc6ccc(-c7coc8cc(O)cc(O)c8c7=O)cc6)CC[C@]5(C)[C@H]4CC[C@@H]32)C1(C)C | 81% | 100% | 45.9% | 12.2% | 60% |  |  |  |  |  |  |  |  |  |
| 290 nM | CO[C@H]1CC[C@@]2(C)[C@@H](CC[C@@]3(C)CC4=CC[C@H]5C(C)(C)[C@H](OC(=O)c6cc(O)c(O)c(O)c6)CC[C@]5(C)[C@H]4CC[C@@H]32)C1(C)C | 71.3% | 91.5% | 36.5% | 2.2% | 60% | Non-toxic | 86.6% | 15 mm | Non-toxic | Non-toxic | Non-toxic | 20% | Non-toxic | 18 mm |
| 460 nM | CO[C@H]1CC[C@@]2(C)[C@@H](CC[C@@]3(C)CC4=CC[C@H]5C(C)(C)[C@H](OC(=O)CN6CCCCC6)CC[C@]5(C)[C@H]4CC[C@@H]32)C1(C)C | 82% | 100% | 46.3% | 13.5% | 60% |  |  |  |  |  |  |  |  |  |
